In the library only some 3.6% were active in any assay of this set; here they are far more common.
NadD inh – NadD (S. aureus) enzyme inhibition. inhibition, % at 20 µM. actives 0.78% (n = 360,000). purified NadD enzyme, colorimetric absorbance read-out; in the data active = inhibition above about 26%
UCH37 inh – inhibitors of human deubiquitinating enzyme UCH37. purified proteasome/UCH37, Ub-AMC cleavage fluorescence. AID 588478. actives 0.33% (n = 330,000). inhibition, % (test concentration not listed). Q9Y5K5;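 active = mean inhibition over replicate wells above about 20%, limit read from the data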;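 also: 0% = compound-free wells with enzyme and 100% = wells lacking proteasome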
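System: Proteasome-associated human UCH37 deubiquitinase; Input: 0.15 nM proteasome in added enzyme buffer; Also added: Ub-AMC substrate from 1 µM stock; Incubation: 30 min compound-proteasome preincubation then 25 min substrate reaction, room temperature; Detection: fluorescence, ex 355 nm, em 460 nm; Read-out: % inhibition of Ub-AMC cleavage fluorescence; Benchmarks: no-proteasome and no-compound wells.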
ATG4B inhibitor – ATG4B (human) cysteine protease inhibition; ATG4B cleavage of LC3-PLA2, NBD-HPC fluorescence, 1 h; actives 0.51% (n = 340,000); inhibition, % at 8.33 µM; Q9Y4P1; AID 504462; in the data active = inhibition above about 40%
Target sequence (Q9Y4P1 whole entry, looked up): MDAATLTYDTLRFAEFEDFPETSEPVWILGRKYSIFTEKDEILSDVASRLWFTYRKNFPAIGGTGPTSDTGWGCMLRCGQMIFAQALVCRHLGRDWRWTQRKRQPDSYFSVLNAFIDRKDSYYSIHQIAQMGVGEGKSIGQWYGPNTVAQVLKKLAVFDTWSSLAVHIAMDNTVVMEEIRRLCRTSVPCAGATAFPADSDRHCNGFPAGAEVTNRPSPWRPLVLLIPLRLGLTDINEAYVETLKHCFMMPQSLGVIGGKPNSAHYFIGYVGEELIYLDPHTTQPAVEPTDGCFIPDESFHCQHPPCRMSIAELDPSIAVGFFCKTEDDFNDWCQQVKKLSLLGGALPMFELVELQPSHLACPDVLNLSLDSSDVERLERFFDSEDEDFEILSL
SENP1 inh – inhibitors of human SENP1 SUMO protease catalytic domain. recombinant SENP1 catalytic domain, CyPet-SUMO1-YPet FRET cleavage. Q9P0U3. AID 624204. actives 0.21% (n = 360,000). inhibition, % at 10 µM;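 active = inhibition at least 30% at 10 µM, raw YFP signal under a set limit, fluorescence ratio 0.5 to 1.5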;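 also: 0% = enzyme with DMSO and 100% = no enzyme wells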
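Controls: no-enzyme wells low, DMSO-plus-enzyme wells high control. Test system: human recombinant His6-tagged SENP1 catalytic domain enzyme. Reagent: SFCypet-SUMO1-SFYpet FRET protein substrate, 25 nM final. Doses: one dose per compound, 10 µM, 0.5% DMSO. Detection: FRET, CFP and YFP emission. Timing: 50 min reaction at room temperature.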
NR3A LBD binder – modulators (binders) of human NR3A ligand-binding domain | NR3A LBD differential scanning fluorimetry, Tm shift; 0% = protein alone, 100% = glycine-bound protein | Tm shift relative to glycine control, % at 25 µM | actives 2.5% (n = 340,000) | AID 1259313;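 active = melting temperature shift of at least 10% of the positive control shift, at one fixed dose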
An asterisk follows results filed as active; i = inactive; x = no result given.

SMILES | NadD inh | UCH37 inh | ATG4B inhibitor | SENP1 inh | NR3A LBD binder
Cc1cc(S(=O)(=O)NCc2ccccc2)ccc1OCC(=O)NCc1ccncc1 | -2 | 3 | 4 | 2 | 13*
Cc1[nH]n(-c2ccc([N+](=O)[O-])cc2)c(=O)c1C=NCCc1c[nH]c2ccccc12 | 8 | 6 | -2 | 2 | 27*
C=CCn1c(N)c(C(=O)OC(C)(C)C)c2nc3ccccc3nc21 | -4 | x | -2 | -82 | 9
COc1ccc(/C=N/NC(=O)c2nnn(-c3nonc3N)c2CN(C)c2ccccc2)cc1 | 3 | x | -10 | 2 | 24*
O=C1C(Nc2ccccc2)=C(N2CCCCC2)C(=O)c2ccccc21 | -10 | 7 | -2 | -96 | -2
COc1ccc(C)cc1NS(=O)(=O)c1ccc2c(c1)N(C)CCO2 | -6 | 0 | 0 | 3 | 18*
CC(=NNC(=O)c1cccc(N2CCCC2=O)c1)c1ccc(N)cc1 | x | 7 | x | x | x
C(=NN=Cc1c[nH]c2ccccc12)c1c[nH]c2ccccc12 | 0 | x | x | -3 | x
CCOC(=O)c1c(-c2ccc(C)o2)csc1NC(=S)NC(=O)c1cccs1 | 2 | 7 | 14 | 1 | 18*
CCOc1ccc(NS(=O)(=O)c2ccc(C(=O)NCc3ccccn3)cc2)cc1 | -3 | -1 | 2 | 3 | 5
Cn1c(SCC(=O)NN=Cc2ccncc2)nc2ccccc21 | x | 3 | x | x | x
CCn1c(O)c(/C=C2\C=Nc3ccccc32)sc1=Nc1ccc(C)cc1 | 8 | 5 | 29 | -22 | 18*
COc1ccccc1NC(=O)c1cc2cc(Br)ccc2cc1O | 30* | -13 | 2 | -21 | 32*
O=C(N/N=C/c1cccnc1)c1ccc(NC(=O)c2ccc(Cl)cc2)cc1 | -13 | x | 9 | -5 | 14*
O=C(Nc1ccc(Br)cc1)c1ccc(F)c(S(=O)(=O)NCc2cccs2)c1 | -6 | 2 | -5 | 2 | 18*
CCC(=O)Nc1c(C#N)c2nc3ccccc3nc2n1-c1ccc(C)cc1 | -3 | -207 | -1 | -34 | 2
Cc1cccc(C)c1NC(=S)Nc1ccc(Cl)c(Cl)c1 | 4 | 3 | 21 | 1 | -1
O=C(COc1nsnc1N1CCOCC1)NN=Cc1ccccc1O | x | -16 | x | x | x
CC(=NNC(=O)C(C)Sc1ccccc1)C(C)(C)C (stereo not given) | x | -1 | x | x | x
COc1ccc2nc3n(c(=O)c2c1)-c1cc2ccccc2cc1C(=O)NC3Cc1ccc(O)cc1 (stereo not given) | 17 | x | x | 1 | x
COc1cc2c(cc1NC(=O)Nc1ccc(F)cc1)oc1ccccc12 | 1 | -34 | 1 | -1 | 186*
COc1ccc(N2CCN(S(=O)(=O)c3c(C)n(C)c(=O)n(C)c3=O)CC2)cc1 | -2 | 1 | 4 | 0 | 11*
CC(C)CC(=O)NC(=S)Nc1ccc(NC(=O)c2ccco2)cc1 | -1 | 0 | -2 | -1 | 19*
Nc1nc(Cl)cc(N2CCCC2)n1 | 1 | 7 | -8 | 1 | 1
N#Cc1c(Sc2ncc(C(F)(F)F)cc2Cl)nsc1C/C=N\OCc1ccccc1Br | 46* | x | 2 | -39 | -1
SMILES | NadD inh | UCH37 inh | ATG4B inhibitor | SENP1 inh | NR3A LBD binder
CCC(C)NS(=O)(=O)c1ccc(NC(=O)C(Sc2ccccc2)c2ccccc2)cc1 (stereo not given) | -9 | 4 | 15 | 4 | 13*
O=C(O)COc1ccccc1C(Nc1cccnc1)c1cc(Cl)c2cccnc2c1O (stereo not given) | 37* | 2 | 31 | -2 | 1
CC(=NNS(=O)(=O)c1ccc(C)cc1)c1ccc2c(c1)OCO2 | x | 6 | x | x | x
CC(C)OC(=O)CSc1nc(-c2ccc(F)cc2)nc2ccc(F)cc12 | 5 | -1 | 1 | -2 | -3
O=S(=O)(N=C(NS(=O)(=O)c1ccccc1)c1ccccc1)c1ccccc1 | x | 2 | x | x | x
CN(Cc1cccs1)c1ncnc2sccc12 | -3 | 3 | -1 | -22 | 0
O=C1[C@H](Cc2ccccc2)NCCCC[C@H](c2ccc(Cl)cc2)N1Cc1ccccc1 | 1 | 1 | -12 | 1 | 10*
Cc1ccc(/C(N)=N/OC(=O)c2ccc(C)cc2Cl)cc1 | 2 | 7 | -3 | 2 | 197*
COc1ccccc1[C@H]1C(c2cccc(C)c2)=NN(c2ccccc2)[C@@H]1CO | 1 | i | 2 | -31 | -6
CCN1/C(=C/c2ccc3cc(C)ccc3[n+]2CC)Sc2cc(C)c(C)cc21 | 26 | 11 | 21 | 58 | -1

Compound activity: PubChem BioAssay, several laboratories
